Compound activity deposited in PubChem BioAssay by several laboratories.
A selection: hits, their analogues and other compounds. The true share with any hit is near 2.6%.
VLA-4 inh – inhibition in human VLA-4 binding assay, primary screen, VLA-4 allosteric modulator project, MLPCN library, flow cytometry, VLA-4 expressing cells | 330,000 tested, 0.2% active | Integrin alpha-4 (Homo sapiens), P13612 | ligand binding flow cytometry | inhibition, % (about 7 µM as worked out from the volumes in the protocol); in the data active = inhibition above about 50%
Platelet DG rel – inhibitors of platelet dense granule secretion, primary screen, cell-based, MLPCN, human platelets. human platelet-rich plasma, SFLLRN dense granule ATP release, luminescence. inhibition, %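 (compounds screened at 7.5 µM in platelet-rich plasma)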. 300,000 tested, 0.22% active;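 active = mean replicate score, as percent of positive control, at or above 50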
Rce1 inh – yeast Rce1p protease inhibitors, primary screen, biochemical, fluorescence, cell-free homogeneous; 290,000 tested, 0.27% active; calls only; yeast membranes, quenched prenylated peptide cleavage fluorescence; CAAX prenyl protease 2 (Saccharomyces cerevisiae (strain ATCC 204508 / S288c)), Q03530;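 active = fall in fluorescence gain of 50% or more versus controls, with final raw signal at or below 3038400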;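 note: plate controls were neutral control wells for no effect and wells lacking membranes for full effect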
TAAR1 antag – human TAAR1 antagonists, primary screen, Fluo-8 calcium fluorescence, CHO RD-HGA16 cells; Trace amine-associated receptor 1 (Homo sapiens), Q96RJ0; antagonist; inhibition, % at 3 µM; 360,000 tested, 1.5% active;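 active = inhibition above a per-plate cutoff, the mean inhibition of test compounds on that plate plus 3 SD, cut at about 49% in these data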;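 note: 0% = DMSO plus EC80 beta-PEA response and 100% = DMSO alone without agonist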
Target sequence (Q96RJ0 whole entry, looked up): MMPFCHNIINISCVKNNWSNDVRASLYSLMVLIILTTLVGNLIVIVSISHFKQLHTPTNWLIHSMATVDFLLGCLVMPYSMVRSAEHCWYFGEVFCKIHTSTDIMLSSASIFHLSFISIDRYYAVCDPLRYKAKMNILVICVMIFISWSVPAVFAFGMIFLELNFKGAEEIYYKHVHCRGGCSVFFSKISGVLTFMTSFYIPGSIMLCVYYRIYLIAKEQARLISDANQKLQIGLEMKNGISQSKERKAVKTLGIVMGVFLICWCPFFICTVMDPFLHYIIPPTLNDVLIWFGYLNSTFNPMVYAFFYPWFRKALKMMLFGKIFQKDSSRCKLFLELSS
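test system = CHO RD-HGA16 cells bearing hTAAR1 | replication = singlicate | controls = DMSO-only wells and EC80 β-PEA-stimulated wells | reagent = EC80 β-phenethylamine stimulus | read-out basis = percent inhibition of PEA-evoked calcium signal, max/basal emission ratio | schedule = seeding 17-24 h prior, 75-min 37 °C, 30-min RT dye loading | signal = kinetic Fluo-8 calcium fluorescence measurement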
TAAR1 agonist – human TAAR1 agonists, primary screen, Fluo-8 calcium fluorescence, CHO RD-HGA16 cells. Trace amine-associated receptor 1 (Homo sapiens), Q96RJ0. activation, % at 3 µM. 360,000 tested, 0.99% active. vehicle wells 0%, saturating PEA agonist 100%;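 active = activation above the mean activation of all test compounds in the run plus 3 SD, cut at about 38% in these data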
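Test system: RD-HGA16 (CHO) cells co-expressing Gα16 and hTAAR1 | Doses: Single dose, 3 µM | Schedule: 17-24 h seeding, 75 min 37 °C dye, 30 min RT | Evaluation: % activation from peak over basal fluorescence ratio, DMSO-to-PEA scaled | Technique: Kinetic Fluo-8 calcium fluorescence | Benchmarks: Low control DMSO, high control PEA (EC100)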
TAAR1 nonsel count – nonselective antagonists in TAAR1 counter-screen cells, counter-screen for hTAAR1 antagonist project, cell-based, fluorescence, calcium; shares compounds with TAAR1 antag; counterscreen cell line, antagonist mode; inhibition, % at 3 µM; 2,400 tested, 77% active; in the data active = inhibition above about 22%;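 note: CHO-Ga16 host cells stimulated with ATP at an EC80 level; 0% = agonist EC80 plus vehicle and 100% = vehicle without agonist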
TAAR1 antag conf – human TAAR1 antagonists, retest of hits, confirmation, cell-based, fluorescence; shares compounds with TAAR1 antag; TAAR1-expressing cells, fluorescence antagonist read-out; inhibition, % at 3 µM; 2,400 tested, 40% active; in the data active = inhibition above about 49%;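 note: CHO-Ga16 host cells challenged with agonist PEA near its EC80; 0% = agonist at EC80 plus vehicle and 100% = vehicle with no agonist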
Ga16 nonsel ag – calcium activation in Ga16-expressing cells, counter-screen for TAAR1 antagonist project, cell-based, fluorescence; shares compounds with TAAR1 antag; agonist counterscreen; activation, % at 3 µM; 2,400 tested, 18% active; in the data active = activation above about 12%;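 note: 0% = vehicle wells and 100% = saturating stimulus response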
TAAR1 ag count – TAAR1 activation by candidate antagonists – cell-based, fluorescence, counter-screen for TAAR1 antagonist project | shares compounds with TAAR1 antag | hTAAR1 cell line, agonist mode | activation, % at 3 µM | 2,400 tested, 2% active; in the data active = activation above about 37%;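 note: CHO cells stably expressing TAAR1 with calcium dye readout; 0% = DMSO vehicle and 100% = full agonist response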
* marks the source's active call; other numbers are inactive results; i = inactive; . = no result shown.

SMILES	VLA-4 inh	Platelet DG rel	Rce1 inh	TAAR1 antag	TAAR1 agonist	TAAR1 nonsel count	TAAR1 antag conf	Ga16 nonsel ag	TAAR1 ag count
CN(C)S(=O)(=O)c1ccc(NC(=O)Cn2nc(-c3ccc4c(c3)OCCO4)ccc2=O)cc1	.	.	.	-8.6	3.5	.	.	.	.
C=CC[C@@H](CC(=O)N[C@@H](CO)Cc1ccccc1)C(=O)NC[C@@H](OC(=O)[C@@H](CC=C)CC(=O)OC(C)(C)C)c1ccccc1	5.8	.	.	3.0	2.3	.	.	.	.
CC1CN(C(=O)CNC(=O)COc2ccccc2)CC(C)O1 (stereo not drawn)	-15.1	.	.	5.8	-1.2	.	.	.	.
CN(C)S(=O)(=O)N1CCC(Oc2cccc(C(=O)NCCC3=CCCCC3)c2)CC1	19.2	-8.6	i	81.3*	12.7	43.3*	60.2*	12.7*	8.3
CC1(C(=O)N2CCCCC2)CCN1C(=O)Cc1ccc(-c2ccccc2)cc1 (stereo not drawn)	.	.	.	-9.9	5.1	.	.	.	.
Cc1c(S(=O)(=O)N2CCCC(C)C2)c(=O)n(C)c(=O)n1C (stereo not drawn)	6.8	-48.7	i	10.5	-1.2	.	.	.	.
O=C(c1ccc(S(=O)(=O)Cc2ccccc2Cl)c([N+](=O)[O-])c1)N1CCN(c2ccccn2)CC1	13.7	-10.2	i	69.1*	17.4	38.4*	52.8*	14.6*	14.3
N#Cc1cc(C#N)c(N2CCN(c3cccc(Cl)n3)CC2)nc1N	0.6	-4.2	i	57.9*	32.1	33.7*	49.2*	19.4*	23.7
CCOC(=O)C1(C)CCCN1C(=O)c1ccc(C(F)(F)F)nc1C (stereo not drawn)	.	.	.	0.9	0.5	.	.	.	.
O=C(Nc1sc2c(c1C(=O)c1ccccc1)CCCC2)c1cccnc1	17.3	-2.8	i	-16.7	6.8	.	.	.	.
CCc1ccc(S(=O)(=O)Nc2ccc(O)c3c(=O)cc(-c4ccccc4Cl)oc23)cc1	13.4	-0.6	i	60.6*	14.0	4.4	25.4	7.3	16.2
O=C(C(Sc1ccccc1)c1ccccc1)N1CCN(c2ccccc2F)CC1 (stereo not drawn)	9.8	.	i	50.3*	5.8	17.2	35.9	6.9	7.9
CC(C)CN(CC(C)C)S(=O)(=O)N1CCC(C(=O)NCCc2ccc(Cl)cc2)CC1	-9.9	-5.3	i	49.4*	21.6	32.3*	53.2*	9.6	17.1
[2H]c1c([2H])c([2H])c(-c2nc(N3CCCCCC3)sc2C(=O)c2ccccc2)c([2H])c1[2H]	19.2	7.9	i	61.9*	14.7	11.4	16.0	0.3	0.6
COc1ccc(C2CC(=O)C(c3ccc(Cl)c(Cl)c3)=CN2Cc2ccccc2)cc1 (stereo not drawn)	.	.	.	-5.4	4.7	.	.	.	.
O=C(CSc1nc(-c2ccccc2)cc(=O)[nH]1)Nc1ccc(F)c(F)c1	-5.2	8.0	i	8.0	-0.1	.	.	.	.
Cc1ccc(S(=O)(=O)N2CCN(C(=O)COC(=O)CNC(=O)c3ccccc3F)CC2)c(C)c1	.	.	.	-1.9	1.3	.	.	.	.
COc1ccccc1CNC(=O)c1cc(-c2cccnc2)nc2ccccc12	-12.6	1.8	i	73.9*	15.4	22.8*	39.2	10.2	13.5
